Read-outs that look alike come from different tables or passages of the source.
How the values were obtained:
[1] = ref Mantlo and Escribano [2014]; Cannady 2013; cited from earlier work
[2] = Phase 1 disposition study: metabolite radioprofiling in plasma and feces; assay type: in vivo, human; conditions: for Percent dose mean excreted in feces: single oral 100 mg 14C-evacetrapib
Method in brief: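 Samples came from five healthy males after a single oral 100 mg dose (~100 μCi 14C). Plasma, feces and urine were extracted, dried and reconstituted in DMSO/acetonitrile/10 mmol/L ammonium acetate (1:3:3). Metabolites were separated by HPLC, and fractions were counted to build radiochromatograms. Structures were identified by LC/MS and LC/MS/MS (ion trap, plus Orbitrap accurate mass) in positive ion mode.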

[3] = patients with dyslipidemia, alone or with statins; ref Nicholls et al. [2011]; cited from earlier work
[4] = Phase 1 disposition study: excretion and mass balance; assay type: in vivo, human
Method in brief: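 Five healthy males received a single oral 100 mg dose containing ~100 μCi 14C-label. Urine and feces were collected to 216 h, and expired air at selected times to 48 h for 14CO2. Radioactivity was counted by liquid scintillation, either directly (urine, expired air) or after combustion (feces). Cumulative fraction of dose was summed over collection periods.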

[5] = system: Human liver microsomes (HLMs); experiment: Substrate depletion in human liver microsomes; assay type: in vitro ADME; conditions: largest k calculated, used to approximate first-order conditions; HLMs 0.25 mg/mL
[6] = Substrate depletion in human liver microsomes; assay type: in vitro ADME; conditions: both, human, human liver microsomes
[7] = ref Mantlo and Escribano [2014]; Cannady 2013; cited from earlier work; remark: listed apart in the source
[8] = Phase 1 DDI study with ketoconazole in healthy subjects; assay type: in vivo, human; conditions: for Ratio of geometric LS means, AUC(0–∞), evacetrapib + ketoconazole versus evacetrapib (90% CI) / Ratio of geometric LS means, Cmax, evacetrapib + ketoconazole versus evacetrapib (90% CI): 100 mg evacetrapib, 400 mg ketoconazole daily; for CL/F: geometric mean (% CV)
Method in brief: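 Twelve fasted healthy adults of both sexes (18–65 y, BMI 18–32 kg/m2) took part in a fixed-sequence study. Period 1 was a single oral 100 mg of test compound, sampled predose to 168 h. After a ≥14-day washout, Period 2 was ketoconazole 400 mg daily for 14 days with 100 mg test compound on Day 5, sampled for 240 h. Plasma LC/MS/MS range was 1–1000 ng/mL. Analysis was noncompartmental, with log ANOVA (treatment fixed, subject random) and 90% CIs; tmax was compared by Wilcoxon test. Adverse events were recorded.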

CYP3A (rCYP3A4) = CYP3A (rCYP3A4) (Homo sapiens, UniProt P08684); experiment: Substrate depletion by human recombinant CYP3A4; assay type: in vitro ADME
CYP3A (rCYP3A4), sequence (P08684 whole entry): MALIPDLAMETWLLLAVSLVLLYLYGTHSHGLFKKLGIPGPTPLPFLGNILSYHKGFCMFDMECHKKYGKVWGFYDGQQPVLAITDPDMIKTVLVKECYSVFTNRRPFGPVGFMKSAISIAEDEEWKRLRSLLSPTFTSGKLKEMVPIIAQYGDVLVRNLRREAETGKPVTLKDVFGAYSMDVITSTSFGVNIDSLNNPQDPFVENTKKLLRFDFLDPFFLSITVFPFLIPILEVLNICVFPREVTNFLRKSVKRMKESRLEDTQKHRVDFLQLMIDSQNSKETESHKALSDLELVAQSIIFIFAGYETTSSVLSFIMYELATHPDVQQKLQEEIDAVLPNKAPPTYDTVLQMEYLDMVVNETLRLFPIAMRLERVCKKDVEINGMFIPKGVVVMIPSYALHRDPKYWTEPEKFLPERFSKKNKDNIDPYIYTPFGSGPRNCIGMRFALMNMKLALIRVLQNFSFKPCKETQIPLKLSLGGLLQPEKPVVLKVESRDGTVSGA
Method in brief: (§1)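 Human recombinant CYPs were insect-cell microsomes, with CYPb5 co-expressed if available, plus a no-CYP membrane control. Test compound (30 or 300 nmol/L) was incubated with matrix (0.25 mg/mL) and buffer. NADPH (1 mmol/L) started the reaction, and acetonitrile with internal standard stopped it after 5 or 30 min. CLint came from −kdep and the amount of rCYP, scaled to HLM by relative activity factor.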

[9] = assay type: in vivo, human; conditions: for % AUC(tlast–∞): geometric mean (range)
Method in brief: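 Five healthy males received a single oral 100 mg dose containing ~100 μCi 14C-label, with blood sampled to 192 h. Plasma parent was measured by LC/MS/MS (range 1–1000 ng/mL). Total radioactivity was counted by liquid scintillation, directly in plasma and after combustion for whole blood. Parameters were derived noncompartmentally. Adverse events were recorded.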

[10] = Phase 1 DDI study with gemfibrozil in healthy subjects; assay type: in vivo, human; conditions: for Ratio of geometric LS means, AUC(0–τ), evacetrapib + gemfibrozil versus evacetrapib (90% CI) / Ratio of geometric LS means, Cmax, evacetrapib + gemfibrozil versus evacetrapib (90% CI): 130 mg QD, 600 mg gemfibrozil BID
CYP2C8 (rCYP2C8) = biological target: T1, CYP2C8 (rCYP2C8) (Homo sapiens, UniProt P10632); experiment: Substrate depletion by human recombinant CYP2C8; assay type: in vitro ADME; conditions: human, recombinant CYP2C8 Supersomes (insect cell microsomes)
T1 sequence (P10632 1-490): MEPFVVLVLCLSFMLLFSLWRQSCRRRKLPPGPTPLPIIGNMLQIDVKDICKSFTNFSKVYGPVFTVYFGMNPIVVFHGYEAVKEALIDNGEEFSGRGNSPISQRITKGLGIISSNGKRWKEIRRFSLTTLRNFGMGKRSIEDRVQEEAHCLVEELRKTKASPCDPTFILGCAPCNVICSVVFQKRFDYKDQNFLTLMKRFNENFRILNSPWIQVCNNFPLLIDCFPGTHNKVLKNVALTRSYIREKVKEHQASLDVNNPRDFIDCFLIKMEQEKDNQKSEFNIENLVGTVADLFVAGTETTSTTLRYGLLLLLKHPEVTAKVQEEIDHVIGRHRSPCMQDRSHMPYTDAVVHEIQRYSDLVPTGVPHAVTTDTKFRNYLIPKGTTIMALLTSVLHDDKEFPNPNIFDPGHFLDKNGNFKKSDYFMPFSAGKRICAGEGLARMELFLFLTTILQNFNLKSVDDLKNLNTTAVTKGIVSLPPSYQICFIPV
Method in brief: as §1

rCYP2C8 = biological target: T2, rCYP2C8 (Homo sapiens, UniProt P10632); experiment: Substrate depletion by human recombinant CYP2C8; assay type: in vitro ADME; conditions: rCYP2C8
T2 sequence (P10632 1-490): T1 sequence (P10632 1-490)
Method in brief: as §1

[11] = both, human, plasma, oral, 100 mg
[12] = both, human, plasma, oral, 400 mg
[13] = male, human, plasma, oral, 100 mg
[14] = both, human, plasma, oral, 130 mg

Cc1cc(C)c2c(c1)[C@@H](N(Cc1cc(C(F)(F)F)cc(C(F)(F)F)c1)c1nnn(C)n1)CCCN2C[C@H]1CC[C@H](C(=O)O)CC1 [evacetrapib]
drug solubility [1]: poor | radioactive peaks in plasma ([2]; 24-h plasma samples, detected in only 3 subjects): only quantifiable radioactive peak | dose eliminated via CYP-mediated (oxidative) metabolism ([2]; from fecal metabolites): Approximately 70% | Dose eliminated in the select feces through 192 h postdose ([2]; percent dose mean): 89.86% | Percent dose mean excreted in feces [2]: 17 % of the dose | Percent dose mean excreted in feces ([2]; listed as Evacetrapib): 16.80 % of the dose | fraction of evacetrapib eliminated by CYPs ([2]; used in the static model): ~1 For determinations of fm, CYP3A4-mediated metabolism was considered to represent total CPY3A-mediated metabolism AUCi/AUC = 1/(1-fmCYP3A × fraction of evacetrapib eliminated by CYPs) where the fraction of evacetrapib eliminated by CYPs is approximately 0.7. | HDL-C levels [3]: increased | LDL-C levels [3]: decreased | changes in blood pressure, aldosterone, cortisol, or electrolytes [3]: without producing substantial changes | dose excreted in feces ([4]; mean (±SD), up to 216 h): 93.1 % of the dose | dose excreted in urine ([4]; mean (±SD), up to 216 h): 2.30 % of the dose | levels of radioactivity in expired air ([4]; samples up to 48 h): negligible | substrate depletion rate constant k in HLMs [5]: 0.0345 min⁻¹ | microsomal CLint [6]: 138 µL/min/mg | protein binding [7]: high | Ratio of geometric LS means, AUC(0–∞), evacetrapib + ketoconazole versus evacetrapib (90% CI) [8]: 2.37 | Ratio of geometric LS means, Cmax, evacetrapib + ketoconazole versus evacetrapib (90% CI) [8]: 1.94 | Ratio of geometric LS means, AUC(0–∞), evacetrapib + ketoconazole versus evacetrapib (90% CI) ([8]; listed as Evacetrapib): 2.37 (1.77, 3.18) | Ratio of geometric LS means, Cmax, evacetrapib + ketoconazole versus evacetrapib (90% CI) ([8]; listed as Evacetrapib): 1.94 (1.39, 2.72) | AUC(0-inf) [8, 11]: 5260 ng·h/mL | Cmax [8, 11]: 332 ng/mL | Tmax [8, 11]: 3 h | Vd/F [8, 11]: 861 L | Tmax [8, 12]: 3 h | Vd/F [8, 12]: 592 L | half-life [8, 12]: 63.2 h | TEAEs considered mild ([8]; evacetrapib alone or in combination with ketoconazole): 16 | TEAEs reported ([8]; evacetrapib alone or in combination with ketoconazole, reported by 5 subjects): 18 | CL/F ([8]; evacetrapib alone): 19.0 (51) L/h | CL/F ([8]; with 400 mg ketoconazole): 8.24 (57) L/h | difference in median tmax between treatments ([8]; with versus without ketoconazole): no difference | microsomal CLint (CYP3A (rCYP3A4); human, recombinant CYP3A4 Supersomes (insect cell microsomes)): 186 µL/min/mg | CLint (CYP3A (rCYP3A4); rCYP3A4 representing CYP3A): 4.257 μL × min^−1 × pmol CYP^−1 | −kdep (CYP3A (rCYP3A4); rCYP3A4 representing CYP3A): 0.002608 s⁻¹ | Average (%) of total radioactivity attributed to evacetrapib ([9]; based on AUC(0–36), plasma): 66% | Average (%) of total radioactivity attributed to evacetrapib ([9]; based on AUC(0–∞), plasma): 52% | Average (%) of total radioactivity attributed to evacetrapib ([9]; based on Cmax, plasma): 82% | % AUC(tlast–∞) ([9]; blood total radioactivity, N = 4): 21 (18–24) ^2% | association of evacetrapib-related material with red blood cells ([9]; from blood-to-plasma radioactivity ratios and hematocrit): negligible | AUC(0-t) [9, 13]: 6250 ng·h/mL | Cmax [9, 13]: 777 ng/mL | Vd/F [9, 13]: 564 L | half-life [9, 13]: 32.3 h | AUC(0-inf) ([9]; male, human, plasma, po, 100 mg): 8250 ng·h/mL | CL/F ([9]; plasma evacetrapib, geometric mean (CV)): 12.1 (20) L/h | % AUC(tlast–∞) ([9]; plasma evacetrapib): 1 (0–4) % | % AUC(tlast–∞) ([9]; plasma total radioactivity): 19 (13–26) % | treatment-emergent adverse events (TEAEs) reported ([9]; reported by 2 of 5 subjects, single 100-mg dose): 5 | AEs related to evacetrapib as judged by the investigator ([9]; single 100-mg dose): Three | severity of all AEs ([9]; single 100-mg dose): mild | Ratio of geometric LS means, AUC(0–τ), evacetrapib + gemfibrozil versus evacetrapib (90% CI) [10]: 0.996 | Ratio of geometric LS means, Cmax, evacetrapib + gemfibrozil versus evacetrapib (90% CI) [10]: 1.02 | Ratio of geometric LS means, AUC(0–τ), evacetrapib + gemfibrozil versus evacetrapib (90% CI) ([10]; listed as Evacetrapib): 0.996 (0.922, 1.08) | Ratio of geometric LS means, Cmax, evacetrapib + gemfibrozil versus evacetrapib (90% CI) ([10]; listed as Evacetrapib): 1.02 (0.933, 1.11) | AEs considered to be related to the study drug ([10]; 5 of 24 subjects who received evacetrapib alone and/or with gemfibrozil): 10 | Tmax ([10]; both, human, plasma, oral): 3 h | AUC [10, 14]: 11300 ng·h/mL | Cmax [10, 14]: 1270 ng/mL | Tmax [10, 14]: 4 h | severity of all AEs ([10]; human, in vivo): mild | AEs reported ([10]; whole study, reported by 12 subjects): 28 | difference in median tmax between treatments ([10]; with versus without gemfibrozil): no significant difference | microsomal CLint (CYP2C8 (rCYP2C8)): 19.9 µL/min/mg | CLint (rCYP2C8): 0.712 μL × min^−1 × pmol CYP^−1 | −kdep (rCYP2C8): 0.000707 s⁻¹

CC(=O)N1CCN(c2ccc(OCC3COC(Cn4ccnc4)(c4ccc(Cl)cc4Cl)O3)cc2)CC1 (stereo not shown) [ketoconazole, reference compound]
TEAEs considered moderate ([8]; reported by subjects who received ketoconazole alone): 2

— PMC4618649 (Pharmacology Research & Perspectives, 2015)
